CaV13 FRET inh: Primary screen for inhibitors of IQ motif and Ca2+-dependent inactivation inhibitor domain binding in CACNA1D, Förster resonance energy transfer in living cells, …; inhibition, % at 12.3 µM; AID 743397; 340,000 tested, 0.098% active; HEK cells, CFP/YFP FRET ICDI-IQ, plate reader, 10 min; percent FRET-ratio fall versus neutral wells;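 active means mean replicate inhibition of at least 30% and at least 1% of replicates passing that level; inconclusive means only one of the two criteria is met; inactive means neither criterion is met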
PfHsp90 yeast 2: inhibits growth of yeast expressing Plasmodium falciparum Hsp90. S. cerevisiae expressing PfHsp90, BacTiter-Glo ATP, 48 h; yeast lacking PDR1 and PDR3 efflux regulators. inhibition, % at 9.4 µM. 310,000 tested, 0.32% active. AID 504621;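 active means every replicate shows inhibition above about 80%, whatever the replicate mean, limit read from the data; inconclusive means mean inhibition reaches the set limit but some replicate falls short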
T cruzi repl: blocks replication of Trypanosoma cruzi; inhibition, % (no concentration beside the values); T. cruzi beta-gal in NIH3T3, luminescence, 90 h; 300,000 tested, 1.4% active;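 active means mean inhibition across valid replicates above about 55%, limit read from the data; inconclusive means mean below that limit but half or more replicates reach it; inactive means mean below it, under half of replicates reach it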;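 further: signal also drops with host cell toxicity which is not excluded here; higher percent means less beta-gal luminescence so fewer parasites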
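System: Mouse NIH/3T3 fibroblasts infected with β-gal-expressing T. cruzi Tulahuen C4 | Quantity: NIH/3T3 cells, 5,000 per well | Reagent: 5000 reporter trypomastigotes per well | Dosing: Compound pinned at 50 nL/well, DMSO | Schedule: 3 h host attachment, then at least 90 h co-culture | Detection: GalScreen luminescence, 60 min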
PvdQ acylase: P. aeruginosa PvdQ acylase inhibition; AID 488965; inhibition, % at 10 µM; purified PvdQ acylase, fluorescence plate reader; 340,000 tested, 0.063% active; in the data active means inhibition above about 30%, passing the limit was not always enough; inconclusive means no clear call, values can overlap the other calls
HSF1 activator: increases HSF-1 driven luciferase reporter signal; NIH3T3-HGL HSF-1 luciferase reporter, MG132, 8 h; 100% = twice DMSO control signal; activation, % at 9 µM; 300,000 tested, 1.7% active;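 active means mean replicate activation of at least 50% with a set share of replicates each reaching 50%; inconclusive means only one of those two conditions met; inactive means mean below 50% and too few replicates reaching it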
N-glyco inh: N-linked glycosylation inhibition. D54 ERlucT glycosylation luciferase reporter, 24 h; percent of 100 nM tunicamycin response. reporter increase, % at 12.5 µM. 360,000 tested, 0.23% active. AID 588692;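 active means mean luciferase reporter signal, scaled so untreated is 0 and the glycosylation-blocking control 100, at or above a set limit in every replicate; inconclusive means mean reaches the limit but not every replicate does; inactive means mean below the limit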;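 further: luciferase carries N-glycosylation sites so blocking glycosylation raises the light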
Each line names hits and unclear results; the compound was inactive in the other large screens. Hits are enriched below; roughly 3% of the tested compounds scored in any of these assays.

CC(=O)N(Cc1ccc(F)cc1)C1=C(NCc2ccccc2)C(=O)c2ccccc2C1=O	T cruzi repl 67 (no result: CaV13 FRET inh)
COc1ccc(C(=O)c2[nH]c(N)c(C(=O)NCCc3c[nH]c4ccccc34)c2-c2ccc(Cl)c(F)c2)cc1	none (no result: PfHsp90 yeast 2, T cruzi repl, PvdQ acylase, HSF1 activator, N-glyco inh)
CC(=O)Nc1ccc(C=NNc2nnc(NN=Cc3ccc(NC(C)=O)cc3)c3ccccc23)cc1	none (no result: T cruzi repl, HSF1 activator)
Cc1cccc(NC(=S)NC(=O)c2ccc(Br)o2)c1C	HSF1 activator 92
O=[N+]([O-])c1cccc(-c2ccc3nnc(SCc4ccccn4)n3n2)c1	HSF1 activator 63
CCOc1ccc(C(=O)NCCc2cnc[nH]2)cc1	none
O=C(O)c1ccc(C(=O)C(=O)c2ccccc2)cc1	none
O=C1CCCCC1CCS(=O)(=O)NCc1ccccc1 (centres undefined)	none (no result: PfHsp90 yeast 2, T cruzi repl, PvdQ acylase, HSF1 activator, N-glyco inh)
Cc1cccc(C)c1NC(=O)C(c1ccnc2ccccc12)n1c(=O)c(-c2ccco2)nc2ccccc21 (centres undefined)	none (no result: PfHsp90 yeast 2, T cruzi repl, PvdQ acylase, HSF1 activator, N-glyco inh)
COC(=O)CSc1nc2cc(OC)ccc2cc1C#N	HSF1 activator 58 (no result: PfHsp90 yeast 2)
CCc1cc(=O)oc2c(CNCc3ccccc3F)c(O)c(Cl)cc12	HSF1 activator 64
Cc1cc(C)c(S(=O)(=O)ON2C(=O)c3ccccc3C2=O)cc1C	HSF1 activator 62
Cc1ccc(-n2cc(CNCCN3CCOC3=O)c(-c3cccc(C)c3)n2)cc1	HSF1 activator 69.0
CC1(C)Cc2c(C#N)c(NCCCO)nc(-c3ccccc3)c2CO1	none
O=C(O)c1cnn(-c2nc(-c3cccc([N+](=O)[O-])c3)cs2)c1C(F)(F)F	HSF1 activator 62.7
Cc1nn(-c2ccccc2)c(C)c1/C=N/NC(=O)CSc1nnc(-c2ccccc2)n1-c1ccc(Cl)cc1	none
NC(=Nc1ccccc1)N(c1ccccc1)c1ccccc1	none (no result: PfHsp90 yeast 2, T cruzi repl, HSF1 activator)
COc1ccc(S(=O)(=O)N(C)C[C@H]2Oc3ccc(NS(=O)(=O)c4ccc(F)cc4)cc3C(=O)N([C@H](C)CO)C[C@@H]2C)cc1	none (no result: T cruzi repl, HSF1 activator)
Cc1ccc(NC2CC(=O)N(Cc3ccccc3)C2=O)cc1 (centres undefined)	HSF1 activator 56
CCOP(=O)(OCC)c1nc(-c2cccc3ccccc23)oc1NCc1ccc(OC)cc1	T cruzi repl 57.4
COCCN1C(=O)CSCC1(C)C(=O)NCc1ccccc1 (centres undefined)	none (no result: PfHsp90 yeast 2, T cruzi repl, PvdQ acylase, HSF1 activator, N-glyco inh)
Nc1nnc(SCc2c(F)cccc2Cl)s1	HSF1 activator 77
CCOc1ccccc1OCCCC(=O)Nc1cc(S(=O)(=O)N2CCCCC2)ccc1C	none (no result: PfHsp90 yeast 2, T cruzi repl, PvdQ acylase, HSF1 activator)
C/C(CC(=O)Nc1ccccc1)=N\NC(=O)COc1ccc(C)cc1Br	none
COCCOCCn1c(/C=C/c2ccccc2)nc2ccccc21	HSF1 activator 60.0
Cc1ccc(-c2nn(C(C)(C)C)c3ncnc(NS(=O)(=O)c4ccc([N+](=O)[O-])cc4)c23)cc1	T cruzi repl 56
Cc1cccc(NC(=O)c2ccccc2O)c1C	HSF1 activator 124
Cc1ccc(C)c(Oc2cc(NC(=O)CCCn3nc(C)c([N+](=O)[O-])c3C)cc([N+](=O)[O-])c2)c1	HSF1 activator 72.1
COc1cccc(/C=C/C(=O)c2cccc([N+](=O)[O-])c2)c1OC	HSF1 activator 58.2
Cn1ncc(Br)c1C(=O)N1CCOCC1	HSF1 activator 55
CCOc1ccc2nc(NCCNC(=S)NCCCN(C)C)c(C#N)cc2c1	CaV13 FRET inh active
CCOc1ccc2nc(N3CCCCCC3)sc2c1	HSF1 activator 72
COc1cccc(-c2cc(C(F)(F)F)n3ncc(C(=O)N4CCc5ccccc5C4)c3n2)c1	none
CCCCCCCCN1C(=O)[C@@H](CC(=O)NCCc2ccccc2OC)C[C@@]2(C(=O)OC)C1=C[C@H](C(C)(C)C)O[C@@H]2C	none (no result: PfHsp90 yeast 2, T cruzi repl, PvdQ acylase, HSF1 activator, N-glyco inh)
COC(=O)[C@@]12C[C@@H](CC(=O)NCc3cccc4ccccc34)C(=O)N(Cc3ccco3)C1=CCC(C)(C)C2	none (no result: PfHsp90 yeast 2, T cruzi repl, PvdQ acylase, HSF1 activator, N-glyco inh)
Cc1nn(-c2cc(N3CCCCC3)ccc2N)c(=O)c2ccccc12	T cruzi repl inconclusive (no result: PfHsp90 yeast 2)
CCN1CCN(c2cc(C)c3cc(NC(=S)N4CCCC4)ccc3n2)CC1	none
COc1ccc(C2CC(c3ccc(F)cc3)=NN2c2ccccc2)cc1OC (centres undefined)	none
CCOC(=O)c1cc2c(=O)n3ccccc3nc2n(C(C)C)c1=NC(=O)c1ccco1	CaV13 FRET inh active (no result: PfHsp90 yeast 2)
COc1ccc(NC(=O)Nc2ccc3c(c2)C(=O)N([C@H](C)CO)C[C@H](C)[C@H](CN(C)C)OCCCC[C@@H](C)O3)cc1	none (no result: PfHsp90 yeast 2, T cruzi repl, PvdQ acylase, HSF1 activator, N-glyco inh)
O=C(NC(Cc1c[nH]c2ccccc12)C(=O)O)OCC1c2ccccc2-c2ccccc21 (centres undefined)	none (no result: PfHsp90 yeast 2, T cruzi repl, PvdQ acylase, HSF1 activator)
O=S1(=O)N[C@H](Cc2ccccc2)COc2cccc(NCCO)c21	none (no result: PfHsp90 yeast 2, T cruzi repl, PvdQ acylase, HSF1 activator, N-glyco inh)
COc1ccc(-c2cc3c(c4c2ccn4C)C2CCC3C2)cc1OC (centres undefined)	none (no result: PfHsp90 yeast 2, T cruzi repl, PvdQ acylase, HSF1 activator)
COCCN1Cc2cc(C(=O)OC)c3c(c2C1=O)c1cc(OC)ccc1n3S(=O)(=O)c1ccc(C)cc1	none (no result: PfHsp90 yeast 2, T cruzi repl, PvdQ acylase, HSF1 activator, N-glyco inh)
CCC(C)NCCOc1ccc(Br)cc1 (centres undefined)	none
O=C(CSc1ncnc2nc[nH]c12)c1ccc([N+](=O)[O-])cc1	N-glyco inh 45
O=C(Nc1ccc(F)cc1)c1ccccc1F	none
Cc1ccc(S(=O)(=O)c2cc3c(=O)n4ccccc4nc3n(CCc3ccccc3)c2=N)cc1	N-glyco inh 69
C=C(C(=O)c1ccccc1)C(C(=C)C(=O)c1ccccc1)c1ccc(OC)cc1	T cruzi repl 55, HSF1 activator 143
O=C(/C=C/Sc1ccc(C(F)(F)F)cn1)c1ccccc1	N-glyco inh 37.3
c1coc(CNc2c3c(nc4ccccc24)CCC3)c1	T cruzi repl 69
Cc1nc2ccccc2c(=O)n1-c1cccc(NC(=O)c2cccs2)c1	none
COC(=O)c1ccc(N2C(=O)CC(N3CCC(O)(c4ccc(Br)cc4)CC3)C2=O)cc1 (centres undefined)	PfHsp90 yeast 2 100, T cruzi repl inconclusive
COc1ccc(S(=O)(=O)Nc2ccc3c(c2)C(=O)N([C@H](C)CO)C[C@H](C)[C@@H](CN(C)Cc2ccncc2)OCCCC[C@@H](C)O3)cc1	none (no result: PfHsp90 yeast 2, T cruzi repl, PvdQ acylase, HSF1 activator)
CC(C)C[C@H]1COc2cccc(N3CCCC3)c2S(=O)(=O)N1	none (no result: PfHsp90 yeast 2, T cruzi repl, PvdQ acylase, HSF1 activator, N-glyco inh)
CC1=C/C(=N\NC(=S)NCc2ccccc2)CC1	T cruzi repl 69
COC(=O)c1cc2c(c3c4cc(OC)ccc4n(S(=O)(=O)c4ccc(C)cc4)c13)C(=O)N(C)C2	none (no result: PfHsp90 yeast 2, T cruzi repl, PvdQ acylase, HSF1 activator, N-glyco inh)
COc1ccc(C(=O)Oc2ccc(C(C)=O)cc2)c(OC)c1	HSF1 activator 59.7
CC(=O)Nc1cc([N+](=O)[O-])ccc1N1CCOCC1	none
CC(=O)C1=C(C)NC2(O)c3ccccc3C(=O)C12O (centres undefined)	HSF1 activator 62

Compound activity (PubChem)
